These results are taken from ChEMBL document CHEMBL2046286, “Deconstructing 14-phenylpropyloxymetopon: minimal requirements for binding to mu opioid receptors” (Bioorg Med Chem, 2012).

Each structure is given as a SMILES string. The source made the active and inactive calls. The calls are words filed in the database; no cut-off is given here.

What all share (assay type): tissue-based
In one assay the target is Mu-type opioid receptor (Rattus norvegicus, UniProt P33535). As to the kind of experiment: (§1) Displacement of [3H]DAMGO from mu opioid receptor in rat brain homogenate after 1 hr by liquid scintillation counting. An outline of the steps: (§2)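 Competition with 12 concentrations of test compound, 1 h at 25°C; terminated by rapid vacuum filtration through GF/B filters presoaked in 0.5% polyethyleneimine. Bound radioactivity counted by liquid scintillation; Ki by Cheng-Prusoff.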
(Displacement assays read how much labelled ligand stays bound in the presence of the test substance.)

Assay [1] deals with Kappa-type opioid receptor (Rattus norvegicus) (UniProt P34975). In words: (§3) Displacement of [3H]U69593 from kappa opioid receptor in rat brain homogenate after 1 hr by liquid scintillation counting.
Assay [2] deals with Mu-type opioid receptor (Rattus norvegicus) (UniProt P33535). The assay is described as §1. An outline of the steps:
as §2

In assay [3] the target is Delta-type opioid receptor (Rattus norvegicus) (UniProt P33533). As to the kind of experiment: (§4) Displacement of [3H]DPDPE from delta opioid receptor in rat brain homogenate after 1 hr by liquid scintillation counting.
In assay [4] the target is Kappa-type opioid receptor (Rattus norvegicus, UniProt P34975). Described as §3.
Assay [5] deals with Delta-type opioid receptor (Rattus norvegicus, UniProt P33533). Described as §4.
Chain of Delta-type opioid receptor (P33533 whole entry): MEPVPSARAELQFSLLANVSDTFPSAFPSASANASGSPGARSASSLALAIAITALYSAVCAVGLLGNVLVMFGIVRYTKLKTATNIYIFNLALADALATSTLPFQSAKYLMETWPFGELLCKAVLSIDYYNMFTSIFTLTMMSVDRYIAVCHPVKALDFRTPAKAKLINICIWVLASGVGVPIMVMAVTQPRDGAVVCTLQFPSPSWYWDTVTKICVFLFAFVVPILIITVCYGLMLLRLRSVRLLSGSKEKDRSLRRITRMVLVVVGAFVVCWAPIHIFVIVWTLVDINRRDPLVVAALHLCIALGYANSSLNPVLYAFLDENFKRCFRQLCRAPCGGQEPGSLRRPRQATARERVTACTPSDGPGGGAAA

Chain of Delta-type opioid receptor (Rattus norvegicus) (P33533 whole entry): as above
Chain of Mu-type opioid receptor (Rattus norvegicus) (P33535 whole entry): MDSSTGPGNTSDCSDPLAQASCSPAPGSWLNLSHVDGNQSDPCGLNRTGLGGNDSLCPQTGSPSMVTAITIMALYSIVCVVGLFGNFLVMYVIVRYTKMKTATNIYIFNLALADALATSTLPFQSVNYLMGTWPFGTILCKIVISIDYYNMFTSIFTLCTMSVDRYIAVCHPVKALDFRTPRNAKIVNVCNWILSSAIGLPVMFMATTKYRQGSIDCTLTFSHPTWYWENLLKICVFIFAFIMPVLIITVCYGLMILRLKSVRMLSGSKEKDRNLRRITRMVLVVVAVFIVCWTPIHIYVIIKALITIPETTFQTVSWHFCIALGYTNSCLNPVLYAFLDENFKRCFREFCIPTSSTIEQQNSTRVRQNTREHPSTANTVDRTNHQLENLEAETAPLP
Chain of Mu-type opioid receptor (P33535 whole entry): as above
Chain of Kappa-type opioid receptor (Rattus norvegicus) (P34975 whole entry): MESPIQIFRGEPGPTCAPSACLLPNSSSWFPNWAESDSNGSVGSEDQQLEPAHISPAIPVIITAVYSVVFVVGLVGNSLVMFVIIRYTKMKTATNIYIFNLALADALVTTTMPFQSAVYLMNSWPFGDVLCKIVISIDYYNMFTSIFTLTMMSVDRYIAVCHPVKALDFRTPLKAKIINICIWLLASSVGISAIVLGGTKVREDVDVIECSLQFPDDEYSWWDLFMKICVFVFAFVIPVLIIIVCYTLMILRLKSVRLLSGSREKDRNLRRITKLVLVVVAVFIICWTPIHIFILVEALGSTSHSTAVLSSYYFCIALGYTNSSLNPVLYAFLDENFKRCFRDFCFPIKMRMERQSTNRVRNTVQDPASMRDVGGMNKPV
Chain of Kappa-type opioid receptor (P34975 whole entry): as above

One may read the Ki as the equilibrium dissociation constant of an inhibitor or competing ligand from its target. High values mean lower affinity, low ones higher affinity. In the case of `CCCN(CCC)CCOCCCc1ccccc1`, the Ki on Mu-type opioid receptor is over 10 µM.
For `C(=C\c1ccccc1)/COCCN1CCCCC1`, the result in assay [1], in assay [2] and in assay [3] was inactive.
`CN(C)CCOCCCc1ccccc1`: on Mu-type opioid receptor, the Ki was over 10 µM.
For the compound `CN(CCOC/C=C/c1ccccc1)CCc1ccccc1`, the Ki in assay [4] is over 10 µM; at Mu-type opioid receptor, 1.68 µM; in assay [5] it was 6.85 µM.
`CCN(CC)CCOCCCc1ccccc1` displayed a Ki on Mu-type opioid receptor of over 10 µM.
Take `CN(CCOC/C=C/c1ccccc1)Cc1ccccc1`: the Ki was over 10 µM in assay [4], 3.04 µM at Mu-type opioid receptor and over 10 µM in assay [5].
As for `CN(CCOCCCc1ccccc1)CCc1ccccc1`, the results for the inhibition constant (Ki) (in assay [4]; at Mu-type opioid receptor) were over 10 µM and 2.31 µM, respectively.
`CN(C)CCOC/C=C/c1ccccc1`: the Ki on Mu-type opioid receptor is over 10 µM.
With `c1ccc(CCCOCCN2CCCCC2)cc1`, the outcome in assay [1], in assay [2] and in assay [3] was inactive.
Consider `CCCN(CCC)CCOC/C=C/c1ccccc1`, for which the Ki on Mu-type opioid receptor is over 10 µM.
`C(=C\c1ccccc1)/COCCN1CCCCCC1` gave a Ki at Mu-type opioid receptor of over 10 µM.
For `CCN(CC)C(=O)COCCCc1ccccc1`, the inhibitory constant (Ki) at Mu-type opioid receptor is over 10 µM.
For the compound `CN(CCOCCCc1ccccc1)Cc1ccccc1`, the results for the Ki (in assay [4]; at Mu-type opioid receptor; in assay [5]) were over 10 µM, 2.76 µM and over 10 µM, respectively.
With `c1ccc(CCCOCCN2CCCCCC2)cc1`, the outcome in assay [1], in assay [2] and in assay [3] was inactive.
For `CN(CCCc1ccccc1)CCOCCCc1ccccc1`, the Ki is over 10 µM in assay [4], 1.52 µM at Mu-type opioid receptor and 6.65 µM in assay [5].
Regarding `CCCCN(CCCC)CCOCCCc1ccccc1`, the results for the Ki (in assay [4]; at Mu-type opioid receptor; in assay [5]) were over 10 µM, 2.49 µM and over 10 µM, respectively.
With `C=CCN(CC=C)CCOCCCc1ccccc1`, the outcome in assay [1] and in assay [3] was inactive. Besides, at Mu-type opioid receptor, the Ki was over 10 µM.
With `CCN(CC)CCOC/C=C/c1ccccc1`, the Ki on Mu-type opioid receptor was over 10 µM.
`C=CCN(CC=C)CCOC/C=C/c1ccccc1`: the result in assay [1] and in assay [3] was inactive. The Ki on Mu-type opioid receptor is over 10 µM.
Turning to `CCN(CC)C(=O)COC/C=C/c1ccccc1`, the Ki on Mu-type opioid receptor is over 10 µM.
On to `c1ccc(CCCOCCN2CCCC2)cc1`, for which the result in assay [1], in assay [2] and in assay [3] was inactive.
`CCCCN(CCCC)CCOC/C=C/c1ccccc1`: the values for the Ki (in assay [4]; at Mu-type opioid receptor; in assay [5]) were over 10 µM, 2.49 µM and over 10 µM, respectively.
As for `C(=C\c1ccccc1)/COCCN1CCCC1`, the result in assay [1], in assay [2] and in assay [3] was inactive.
Regarding `CN(CCCc1ccccc1)CCOC/C=C/c1ccccc1`, the Ki in assay [4] and in assay [5] was over 10 µM throughout.
